# Target: T1, OR5K1 (Homo sapiens) (UniProt Q8NHB7)
# T1 sequence (whole entry): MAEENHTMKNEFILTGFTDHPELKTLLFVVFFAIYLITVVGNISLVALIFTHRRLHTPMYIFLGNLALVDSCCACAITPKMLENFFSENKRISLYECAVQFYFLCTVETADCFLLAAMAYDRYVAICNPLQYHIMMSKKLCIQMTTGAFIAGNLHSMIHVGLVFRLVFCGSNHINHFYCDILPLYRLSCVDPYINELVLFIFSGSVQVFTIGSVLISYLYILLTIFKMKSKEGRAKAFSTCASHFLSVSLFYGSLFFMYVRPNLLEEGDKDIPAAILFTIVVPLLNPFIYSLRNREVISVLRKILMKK
# Conditions: stereoisomer not certain
# How it was run: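 Assay methods differ from source to source, frequently being transient luciferase assays in mammalian cell lines. For each receptor–molecule pair, the label responsive (active) applies when the original authors judged the measured signal statistically different from baseline, and non-responsive (inactive) applies otherwise.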
row,SMILES,odorant receptor agonist call
1,CCCSSSCCC,inactive
2,CCCCCCCC(C)=O,inactive
3,CCCCCC(C)O (centres undefined),inactive
4,CCCCCCCCC=CC=O,inactive
5,CCCCC(C)CCC(=O)O (centres undefined),inactive
6,CCC(C)C=O (centres undefined),inactive
7,COc1cccc(OC)c1O,inactive
8,C=C1CCC2CC1C2(C)C (centres undefined),inactive
9,CCC(C)CO (centres undefined),inactive
10,CCCCCCCC(=O)[O-].[H+],inactive
11,CCCSSCCC,inactive
12,CCc1cccc(O)c1,inactive
13,CC1=CCC(C(C)(C)S)CC1 (centres undefined),inactive
14,CC(=O)OCCC(C)C,inactive
15,CCCCCC=CC=CC=O,inactive
16,CCCCCCCCC1CCC(=O)O1 (centres undefined),inactive
17,CCOC(=O)C(C)CC (centres undefined),inactive
18,CCC=CCCC=O,inactive
19,CCCCCC=O,inactive
20,COc1ccc2ccc(=O)oc2c1,inactive

row,SMILES,odorant receptor agonist call
1,CCC=CCCC=CC=O,inactive
2,CCCC(=O)OCC,inactive
3,CC(C)CCO,inactive
4,CCCc1ccc(O)c(OC)c1,inactive
5,CCC=CCC=O,inactive
6,OCC=Cc1ccccc1,inactive
7,CCCC=CC=O,inactive
8,CSCCC=O,inactive
9,CSSSC,inactive
10,OCCc1ccccc1,inactive
11,CCCCCC(=O)OCC,inactive
12,CSCSC,inactive
13,CCOC(=O)C1CCCCC1,inactive
14,CC1=CCC(C(C)C)C=C1 (centres undefined),inactive
15,COCCC(C)(C)S,inactive
16,CSCCCO,inactive
17,CC(=O)OCC=Cc1ccccc1,inactive
18,CCCCCC1CCC(=O)O1 (centres undefined),inactive
19,CCCCCCCCCC(=O)OCC,inactive
